Assay outcomes deposited in PubChem by several laboratories.
Compounds with a hit are over-represented: about 9.6% of the library has one in this group of screens.
APP transl inh – APP translation inhibition. hit rate 0.82% among 190,000. inhibition, % at 2 µM. SH-SY5Y APP 5'UTR-luciferase reporter, luminescence;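 active = inhibition above a set limit, derived from the sample mean plus 3 SD, cut at about 45% in these data; inconclusive = one replicate passes the limit while the other fails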
BaF3 tox – reduces parental Ba/F3 cell viability, JAK2V617F counter-screen; CellTiter-Glo ATP luminescence; inhibition, % at 5.6 µM; hit rate 1.1% among 220,000; AID 1486;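 active = inhibition above a per-campaign cutoff, the mean inhibition of all tested compounds plus 3 SD, cut at about 27% in these data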;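 note: 0% = DMSO wells and 100% = JAK Inhibitor I control wells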
bCat nuc transl – modulators of beta-catenin nuclear translocation. hit rate 0.3% among 190,000. nuclear translocation activity, % at 5 µM. HeLa beta-catenin nuclear translocation, immunofluorescence imaging;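 active = nuclear translocation activity above 50% at 5 µM, with a well cell count of 50 or more; inconclusive = wells under 50 cells across six images, flagged as toxic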;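 note: per-cell ratio of nuclear to cytoplasmic median beta-catenin stain intensity; plate controls were DMSO negative control for no effect and GSK-3 inhibitor IX positive control for full effect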
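Test system: human HeLa cells, endogenous beta-catenin. Times: 24 h compound exposure, 37°C. Measured by: beta-catenin immunofluorescence imaging with DAPI.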
Lmaj promast – reduces viability of Leishmania major promastigotes; resazurin fluorescence viability; inhibition, % at 10 µM; hit rate 9% among 200,000; AID 1063; in the data active = inhibition above about 50%;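 note: promastigotes grown with compound for 44 hours at 28 °C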
Ba/F3 V617F tox – loss of viability in JAK2V617F-driven Ba/F3 cells. Ba/F3 EpoR-JAK2V617F viability, ATP luminescence. inhibition, % at 5.6 µM. hit rate 1.1% among 220,000;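 active = inhibition above the campaign mean plus 3 SD over all tested compounds, cut at about 24% in these data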;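 note: cytokine-independent growth of Ba/F3 cells driven by EpoR plus mutant JAK2; 0% = DMSO-treated cells and 100% = JAK inhibitor I control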
MT stabilize HCS – microtubule stabilization, imaging screen | HeLa tubulin immunostaining HCS, 24 h; share of cells brighter than vehicle mean+2SD | AID 2205 | % tubulin-high responders, % at 10 µM | hit rate 0.83% among 200,000;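 active = plate Z-score above 3 for both tubulin-high and condensed-nucleus cell shares, with cell loss under 80%, at 10 µM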;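 note: anti alpha tubulin signal scored within the nucleus-defined area of each cell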
* = called active by the depositor; ? = inconclusive; / = no result shown.

SMILES	APP transl inh	BaF3 tox	bCat nuc transl	Lmaj promast	Ba/F3 V617F tox	MT stabilize HCS
CCC(C)NC(=O)Cn1c(=O)sc2ccccc21 (configuration not stated)	-12.3	6.0	-1.0	-2.3	2.1	2.8
COc1ccc(NC(=O)N(C2CCCCC2)C(C)c2cccnc2)c(OC)c1 (configuration not stated)	/	1.5	0.4	81.7*	4.3	2.7
O=C(CCNC(=O)Cn1ccc2ccccc2c1=O)NCCc1ccc(Cl)cc1	5.2	3.5	/	55.3*	-1.4	3.4
CCCOc1ccc(CSc2nc3ccccc3[nH]2)cc1	-124.8	44.5*	/	21.6	4.9	2.9
CCn1nnc(NC(=O)C(C)(c2ccccc2)c2ccccc2)n1	-15.4	5.4	0.6	-4.2	0.2	3.8
COC(=O)c1ccc(C)c(NS(=O)(=O)c2ccc3c(c2)OCCO3)c1	92.8*	54.7*	7.0	100.2*	74.8*	21.0*
Cc1[nH][nH]c(=O)c1C(c1ccc(-c2ccc(Cl)c(C(=O)O)c2)o1)c1c(C)[nH][nH]c1=O	26.8	-1.9	-0.6	-4.9	-0.5	1.0
Cc1cc(C)c2cc(CN(Cc3cccnc3)C(=O)c3ccc(F)cc3)c(Cl)nc2c1	-7.6	5.8	0.5	98.1*	1.5	1.8
COc1cc2oc(=O)ccc2c(OC)c1CC(O)C(C)(C)O (configuration not stated)	/	/	-0.7	/	/	/
COc1ccc(-n2c(-c3ccccc3)cc3c2CCCC3=O)cc1	13.0	2.0	0.8	79.7*	0.0	16.1
CCOc1ccc(NC(=O)CC2C(=O)N(c3ccccc3)C(=O)N2CCc2cccs2)cc1 (configuration not stated)	6.2	10.5	3.7	66.4*	8.7	1.8
CC1(C)NC(=O)N(CCOc2ccc3c(c2)CCC3)C1=O	11.8	2.9	-3.9	-4.5	4.8	5.8
COc1cccc(CN(Cc2ccco2)S(=O)(=O)c2ccc(S(=O)(=O)NCc3ccccc3)cc2)c1OC	3.6	0.0	1.3	97.5*	-1.1	2.1
Cc1ccccc1N1C(=O)c2cccc([N+](=O)[O-])c2C1=O	-17.7	5.3	1.8	-7.5	-3.1	1.2
CCCn1nnc(NC(=O)c2cccc(OCc3ccccc3)c2)n1	-4.2	5.6	-4.1	52.2*	4.1	3.0
CC(CCCC(C)(C)O)NC(=O)c1ccc(OC2CCN(C(=O)C3CC3)CC2)cc1 (configuration not stated)	-10.5	-1.1	5.5	0.7	-0.1	3.6
Cc1ccc(S(=O)(=O)N(C)C)cc1-n1c(SCC(=O)Nc2ccccc2)nc2ccccc2c1=O	14.0	7.2	1.4	89.4*	-1.4	3.6
COc1ccc(NC(=S)N2CCC(N(C)CC3CCCO3)CC2)cc1 (configuration not stated)	-4.2	1.8	1.1	93.4*	0.9	2.2
O=C(/C=C/c1ccccc1Cl)Nc1ccncc1	-54.4	4.3	1.5	99.9*	-1.2	1.2
CCOc1ccc(NCC(=O)Nc2ccc(Cl)cc2C)cc1	6.5	1.0	1.0	29.7	-1.7	3.4
O=C(Nc1nc2cc3c(cc2s1)OCCO3)c1ccncc1	-153.4	10.7	0.8	95.5*	1.6	1.7
CCC1CCCCN1S(=O)(=O)c1ccc2c(c1)CCN2C(=O)C1CCC1 (configuration not stated)	-12.3	2.4	-0.8	19.6	-0.7	3.6
CCc1ccc(CN2CCCC(CNS(=O)(=O)c3ccc(OC)cc3)C2)cc1 (configuration not stated)	5.7	5.9	-1.2	84.0*	1.7	1.6
O=C(NCCc1nc2ccccc2[nH]1)c1cc([N+](=O)[O-])cc([N+](=O)[O-])c1	6.8	0.4	-1.1	98.3*	-1.4	6.5
Cc1ccc(SCCc2ccc(C)nc2)cc1	-8.0	8.6	0.3	3.6	5.7	5.2
SMILES	APP transl inh	BaF3 tox	bCat nuc transl	Lmaj promast	Ba/F3 V617F tox	MT stabilize HCS
CCCS(=O)(=O)N1CCN(C2Cc3ccccc3C2)CC1	/	-11.0	-1.0	/	-1.0	/
CCN(CC)CCOC(=O)c1ccc(NC(=O)C2(c3ccccc3)CCCC2)cc1	-9.7	4.9	-0.9	69.5*	2.3	3.4
CCOc1ccc(OCC)c(NC(=O)CN(c2ccc(C)cc2)S(=O)(=O)c2c(C)noc2C)c1	-5.0	4.4	/	30.6	0.4	3.2
C=CCc1cc(Cl)ccc1OCCOCCNC(C)CC (configuration not stated)	4.1	7.3	-0.2	90.5*	0.0	2.4
O=C(/C=C/c1ccccc1)Nc1ccc(NC(=O)c2cccs2)cc1	/	-1.5	0.0	/	-0.1	/
O=c1[nH]c(CN2CCN(c3ccc(O)cc3)CC2)nc2scc(-c3ccc(Cl)cc3)c12	61.5*	8.8	6.7	39.6	3.5	21.3*
Cc1ccc(CN2CCN(Cc3ccccc3C(F)(F)F)CC2)cc1	2.4	1.9	-6.9	3.5	0.3	2.1
CC(=O)Nc1ccc(S(=O)(=O)C(C#N)c2nc3ccccc3nc2NCCN2CCOCC2)cc1 (configuration not stated)	-1.9	4.0	-1.9	-2.5	-0.1	2.9
CS(=O)(=O)Oc1ccc(/C=N/NC(=O)c2ccncc2)cc1	0.9	2.4	-1.5	-1.0	-1.7	4.8
Cn1c(=O)c(C(=O)CN2CCN(Cc3ccc4c(c3)OCO4)CC2)c(N)n(Cc2ccccc2)c1=O	/	0.1	-2.8	/	-3.6	/
COC(=O)c1cc(NC(=O)Nc2cccc(Cl)c2)ccc1Cl	-11.4	5.4	0.3	71.4*	4.0	2.4
Clc1ccc(OCCN2CCCCC2)c(Cl)c1	11.8	3.2	/	99.5*	-2.0	1.4
Cc1ccc(N/C(N)=N/c2nc(CSc3ccccn3)cc(=O)[nH]2)c(C)c1	18.9	8.2	-1.0	3.5	2.5	2.0
Oc1ccc(CN2CCc3ccccc3C2)c2cccnc12	86.8*	76.7*	0.5	100.4*	75.3*	1.7
C=CCn1c(N)c(C(=O)OC(C)CC)c2nc3ccccc3nc21 (configuration not stated)	4.8	2.9	-1.2	99.9*	-2.0	0.5
CC1=CC(=C(C#N)C#N)c2ccccc2N1C	-2.5	14.4	-3.3	98.9*	3.6	4.9
COc1cc(NC(=O)COc2ccc(-n3ccnc3)cc2)cc(OC)c1	-12.5	6.2	4.0	14.8	3.0	2.3
COc1ccc(CC(=O)O/N=C(\N)Cc2ccc(OC)cc2)cc1	2.9	2.5	1.1	-5.3	3.9	2.4
CC(C)(C)c1nn(-c2ccccc2)c2[nH]c(=O)c(CNc3ccc4c(c3)OCCO4)cc12	-29.6	-1.7	/	-8.3	-4.3	0.9
O=C(NCc1cccnc1)c1c[nH]c2cc3c(cc2c1=O)OCCO3	-79.9	40.9*	-5.5	3.1	27.2*	3.6
CN(Cc1cccc(Cl)c1Cl)c1ccc(S(=O)(=O)N2CCCCC2)cc1[N+](=O)[O-]	10.5	2.0	0.3	5.0	-6.0	3.1
O=C(COC(=O)C1(c2ccc(Cl)cc2)CCCC1)N1CCc2ccccc21	20.3	9.7	-1.8	2.2	-1.6	6.2
COCCn1nnnc1C(c1cccs1)N1CCN2CCCC2C1 (configuration not stated)	-1.8	0.5	2.2	-0.4	0.1	3.0
COc1ccc(C(=O)N2CCOC2CNC(=O)C(=O)NCc2ccco2)cc1 (configuration not stated)	2.1	7.7	-2.5	-10.3	-0.1	7.6
